Assay results published in ChEMBL document CHEMBL1143313, “Synthesis of novel 4,6-di(substituted)amino-1,2-dihydro-1,3,5-triazine derivatives as topical antiseptic agents” (2009).

Experiments:
Assay type in all cases: functional
[1] = test system: Staphylococcus aureus; assay: Bactericidal activity against Staphylococcus aureus 209PJC preincubated for 5 mins before addition of growth medium measured after 40 to 48 hrs
[2] = test system: Staphylococcus aureus; assay: Bactericidal activity against methicillin-resistant Staphylococcus aureus 97-115 preincubated for 1 min before addition of growth medium measured after 40 to 48 hrs
Procedure, shortened: (§1)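 Read-out is the minimal bactericidal concentration (MBC), taken after 1, 3 and 5 min contact of compound with the test organism.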

[3] = test system: Pseudomonas aeruginosa; assay: Antibacterial activity against Pseudomonas aeruginosa PAO1
Procedure, shortened: (§2)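 Value is the minimal inhibitory concentration (MIC) against the test organism, read after 24 h of incubation.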

[4] = test system: Escherichia coli; assay: Bactericidal activity against Escherichia coli NIHJ JC-2 preincubated for 5 mins before addition of growth medium measured after 40 to 48 hrs
[5] = test system: Staphylococcus aureus; assay: Antibacterial activity against Staphylococcus aureus 209PJC after 24 hrs; procedure, shortened: as §2
[6] = test system: Staphylococcus aureus; assay: Bactericidal activity against Staphylococcus aureus 209PJC preincubated for 3 mins before addition of growth medium measured after 40 to 48 hrs
[7] = test system: Staphylococcus aureus; assay: Bactericidal activity against methicillin-resistant Staphylococcus aureus 97-115 preincubated for 3 mins before addition of growth medium measured after 40 to 48 hrs; procedure, shortened: as §1
[8] = test system: Pseudomonas aeruginosa; assay: Bactericidal activity against Pseudomonas aeruginosa PAO1 preincubated for 3 mins before addition of growth medium measured after 40 to 48 hrs
[9] = test system: Pseudomonas aeruginosa; assay: Bactericidal activity against Pseudomonas aeruginosa PAO1 preincubated for 1 min before addition of growth medium measured after 40 to 48 hrs
[10] = test system: Staphylococcus aureus; assay: Antibacterial activity against methicillin-resistant Staphylococcus aureus 97-115 after 24 hrs
Procedure, shortened: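 Read-out is the minimal inhibitory concentration (MIC), taken after 24 h incubation with the test organism.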

[11] = test system: Pseudomonas aeruginosa; assay: Bactericidal activity against Pseudomonas aeruginosa PAO1 preincubated for 5 mins before addition of growth medium measured after 40 to 48 hrs
[12] = test system: Escherichia coli; assay: Antibacterial activity against Escherichia coli NIHJ JC-2 after 24 hrs; procedure, shortened: as §2
[13] = test system: Staphylococcus aureus; assay: Bactericidal activity against Staphylococcus aureus 209PJC preincubated for 1 min before addition of growth medium measured after 40 to 48 hrs
[14] = test system: Escherichia coli; assay: Bactericidal activity against Escherichia coli NIHJ JC-2 preincubated for 1 min before addition of growth medium measured after 40 to 48 hrs
[15] = test system: Staphylococcus aureus; assay: Bactericidal activity against methicillin-resistant Staphylococcus aureus 97-115 preincubated for 5 mins before addition of growth medium measured after 40 to 48 hrs; procedure, shortened: as §1
[16] = test system: Escherichia coli; assay: Bactericidal activity against Escherichia coli NIHJ JC-2 preincubated for 3 mins before addition of growth medium measured after 40 to 48 hrs

Compound	MBC [1]	MBC [2]	MIC [3]	MBC [4]	MIC [5]	MBC [6]	MBC [7]	MBC [8]	MBC [9]	MIC [10]	MBC [11]	MIC [12]	MBC [13]	MBC [14]	MBC [15]	MBC [16]
CCCCCCCCCCNC1=NC(C)(C)NC(NCCc2ccc(OC)cc2)=N1.Cl	6.3 µg/mL	25 µg/mL	50 µg/mL	1.6 µg/mL	0.4 µg/mL	12.5 µg/mL	6.3 µg/mL	3.1 µg/mL	3.1 µg/mL	0.8 µg/mL	1.6 µg/mL	50 µg/mL	50 µg/mL	3.1 µg/mL	6.3 µg/mL	1.6 µg/mL
CC(=O)O.CCCCCCCCCNC1=NC(C)(C)NC(NCc2ccc(C)cc2)=N1	3.1 µg/mL	25 µg/mL	50 µg/mL	1.6 µg/mL	0.8 µg/mL	3.1 µg/mL	12.5 µg/mL	3.1 µg/mL	12.5 µg/mL	0.8 µg/mL	3.1 µg/mL	25 µg/mL	6.3 µg/mL	6.3 µg/mL	12.5 µg/mL	1.6 µg/mL
CC(=O)O.CCCCCCCCCNC1=NC(C)(C)NC(Nc2ccccc2)=N1	6.3 µg/mL	25 µg/mL	12.5 µg/mL	3.1 µg/mL	0.8 µg/mL	6.3 µg/mL	25 µg/mL	3.1 µg/mL	6.3 µg/mL	0.8 µg/mL	3.1 µg/mL	12.5 µg/mL	12.5 µg/mL	12.5 µg/mL	25 µg/mL	6.3 µg/mL
CC(=O)O.CCCCCCCCNC1=NC(C)(C)NC(NCc2ccccc2)=N1	6.3 µg/mL	> 50 µg/mL	25 µg/mL	6.3 µg/mL	0.8 µg/mL	12.5 µg/mL	50 µg/mL	12.5 µg/mL	25 µg/mL	1.6 µg/mL	12.5 µg/mL	12.5 µg/mL	25 µg/mL	12.5 µg/mL	50 µg/mL	6.3 µg/mL
CC(=O)O.CCCCCCCCCCNC1=NC(C)(C)NC(Nc2ccccc2)=N1	–	–	100 µg/mL	–	0.4 µg/mL	–	–	–	–	0.4 µg/mL	–	12.5 µg/mL	–	–	–	–
CC(=O)O.CCCCCCCCCCCNC1=NC(C)(C)NC(NCc2ccc(OC)cc2)=N1	–	–	100 µg/mL	–	0.4 µg/mL	–	–	–	–	0.8 µg/mL	–	100 µg/mL	–	–	–	–
CC(=O)O.CCCCCCCCNC1=NC(NCCCCC)=NC(C)(C)N1	3.1 µg/mL	6.3 µg/mL	25 µg/mL	6.3 µg/mL	1.6 µg/mL	3.1 µg/mL	3.1 µg/mL	3.1 µg/mL	6.3 µg/mL	1.6 µg/mL	3.1 µg/mL	25 µg/mL	3.1 µg/mL	12.5 µg/mL	3.1 µg/mL	6.3 µg/mL
CC(=O)O.CCCCCCCCNC1=NC(C)(C)NC(NCc2ccc(Cl)cc2)=N1	3.1 µg/mL	6.3 µg/mL	25 µg/mL	1.6 µg/mL	0.8 µg/mL	3.1 µg/mL	6.3 µg/mL	1.6 µg/mL	6.3 µg/mL	0.8 µg/mL	1.6 µg/mL	25 µg/mL	3.1 µg/mL	3.1 µg/mL	6.3 µg/mL	1.6 µg/mL
CC(=O)O.CCCCCCCCCCCCNC1=NC(C)(C)NC(NCC)=N1	1.6 µg/mL	25 µg/mL	50 µg/mL	3.1 µg/mL	0.8 µg/mL	3.1 µg/mL	12.5 µg/mL	3.1 µg/mL	3.1 µg/mL	1.6 µg/mL	3.1 µg/mL	12.5 µg/mL	3.1 µg/mL	12.5 µg/mL	6.3 µg/mL	3.1 µg/mL
CC(=O)O.CCCCCCCCNC1=NC(NCCC)=NC(C)(C)N1	–	–	100 µg/mL	–	1.6 µg/mL	–	–	–	–	6.3 µg/mL	–	100 µg/mL	–	–	–	–
CC(=O)O.CCCCCCCCNC1=NC(C)(C)NC(Nc2ccccc2)=N1	6.3 µg/mL	25 µg/mL	50 µg/mL	6.3 µg/mL	1.6 µg/mL	6.3 µg/mL	12.5 µg/mL	12.5 µg/mL	25 µg/mL	1.6 µg/mL	6.3 µg/mL	25 µg/mL	25 µg/mL	12.5 µg/mL	12.5 µg/mL	6.3 µg/mL
CC(=O)O.CCCCCCCCCCNC1=NC(C)(C)NC(NCc2ccc(OC)cc2)=N1	3.1 µg/mL	25 µg/mL	50 µg/mL	6.3 µg/mL	0.4 µg/mL	6.3 µg/mL	6.3 µg/mL	3.1 µg/mL	12.5 µg/mL	0.8 µg/mL	3.1 µg/mL	25 µg/mL	12.5 µg/mL	12.5 µg/mL	6.3 µg/mL	6.3 µg/mL
CC(=O)O.CCCCCCCNC1=NC(C)(C)NC(NCc2ccc(C)cc2)=N1	12.5 µg/mL	50 µg/mL	50 µg/mL	12.5 µg/mL	0.8 µg/mL	12.5 µg/mL	50 µg/mL	12.5 µg/mL	25 µg/mL	1.6 µg/mL	12.5 µg/mL	25 µg/mL	25 µg/mL	25 µg/mL	50 µg/mL	12.5 µg/mL
CC(=O)O.CCCCCCCCCCNC1=NC(C)(C)NC(NCc2ccccc2)=N1	6.3 µg/mL	12.5 µg/mL	25 µg/mL	6.3 µg/mL	0.4 µg/mL	6.3 µg/mL	6.3 µg/mL	3.1 µg/mL	3.1 µg/mL	0.4 µg/mL	1.6 µg/mL	12.5 µg/mL	6.3 µg/mL	25 µg/mL	6.3 µg/mL	12.5 µg/mL
CC(=O)O.CCCCCCCCCCNC1=NC(C)(C)NC(NCCc2ccccc2)=N1	12.5 µg/mL	> 50 µg/mL	25 µg/mL	12.5 µg/mL	0.8 µg/mL	12.5 µg/mL	> 50 µg/mL	12.5 µg/mL	25 µg/mL	0.8 µg/mL	12.5 µg/mL	25 µg/mL	50 µg/mL	12.5 µg/mL	> 50 µg/mL	12.5 µg/mL
CC(=O)O.CCCCCCCNC1=NC(C)(C)NC(NCCCCCCC)=N1	3.1 µg/mL	25 µg/mL	50 µg/mL	3.1 µg/mL	0.8 µg/mL	6.3 µg/mL	25 µg/mL	1.6 µg/mL	3.1 µg/mL	0.8 µg/mL	1.6 µg/mL	12.5 µg/mL	6.3 µg/mL	6.3 µg/mL	12.5 µg/mL	3.1 µg/mL
CC(=O)O.CCCCCCCCNC1=NC(C)(C)NC(NCc2ccc(C(F)(F)F)cc2)=N1	6.3 µg/mL	6.3 µg/mL	25 µg/mL	3.1 µg/mL	0.4 µg/mL	6.3 µg/mL	6.3 µg/mL	6.3 µg/mL	12.5 µg/mL	0.8 µg/mL	6.3 µg/mL	50 µg/mL	12.5 µg/mL	3.1 µg/mL	6.3 µg/mL	3.1 µg/mL
CC(=O)O.CCCCCCCCNC1=NC(C)(C)NC(NCCCCCCCC)=N1	–	–	> 100 µg/mL	–	0.8 µg/mL	–	–	–	–	1.6 µg/mL	–	100 µg/mL	–	–	–	–
CCCCCCCCCNC1=NC(C)(C)NC(NCc2ccc(OC)cc2)=N1.CS(=O)(=O)O	3.1 µg/mL	> 100 µg/mL	50 µg/mL	3.1 µg/mL	0.8 µg/mL	6.3 µg/mL	> 100 µg/mL	12.5 µg/mL	25 µg/mL	1.6 µg/mL	12.5 µg/mL	25 µg/mL	6.3 µg/mL	12.5 µg/mL	> 100 µg/mL	6.3 µg/mL
CC(=O)O.CCCCCCCCCCNC1=NC(C)(C)NC(NCc2ccc(C)cc2)=N1	–	–	100 µg/mL	–	0.8 µg/mL	–	–	–	–	0.8 µg/mL	–	100 µg/mL	–	–	–	–
CC(=O)O.CCCCCCCCCNC1=NC(C)(C)NC(NCCc2ccccc2)=N1	6.3 µg/mL	25 µg/mL	12.5 µg/mL	3.1 µg/mL	0.4 µg/mL	12.5 µg/mL	12.5 µg/mL	3.1 µg/mL	12.5 µg/mL	0.8 µg/mL	1.6 µg/mL	12.5 µg/mL	25 µg/mL	12.5 µg/mL	6.3 µg/mL	3.1 µg/mL
CC(=O)O.CCCCCCCCCCCNC1=NC(C)(C)NC(NCc2ccccc2)=N1	–	–	100 µg/mL	–	0.4 µg/mL	–	–	–	–	0.8 µg/mL	–	100 µg/mL	–	–	–	–
CC(=O)O.CCCCCCCCNC1=NC(C)(C)NC(NCCc2ccccc2)=N1	12.5 µg/mL	> 100 µg/mL	25 µg/mL	3.1 µg/mL	0.8 µg/mL	12.5 µg/mL	> 100 µg/mL	6.3 µg/mL	6.3 µg/mL	1.6 µg/mL	3.1 µg/mL	25 µg/mL	50 µg/mL	6.3 µg/mL	> 100 µg/mL	3.1 µg/mL
CC(=O)O.CCCCCCCNC1=NC(C)(C)NC(Nc2ccccc2)=N1	–	–	100 µg/mL	–	6.3 µg/mL	–	–	–	–	6.3 µg/mL	–	50 µg/mL	–	–	–	–
